Common to all, as to format: functional
Experiment [1] in a line: Superoxide radical scavenging activity assessed by measuring formazone produced at 400 ug/kg. To be noted: in the assay text read “400 ug/ml” for “400 ug/kg”. An outline of the steps:
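Superoxide generated enzymatically with xanthine ([…]), xanthine oxidase (0.04 U) and nitroblue tetrazolium, in 100 mM phosphate buffer, pH 8.2. Samples were sonicated in buffer and added at […], 37 °C for 30 min. Stopped with 0.5 mL glacial acetic acid; formazan read at 560 nm. Percent inhibition from ε 7.2×10³ M⁻¹cm⁻¹.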

A short description of experiment [2]: Hydroxy radical scavenging activity assessed by measuring malondialdehyde produced at 400 ug/kg by thiobarbituric acid method. To be noted: in the assay text read “400 ug/ml” for “400 ug/kg”. An outline of the steps: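 Non-enzymic hydroxyl-radical generation: deoxyribose 2.8 mM, FeSO4 2 mM, sodium ascorbate 2.0 mM and H2O2 2.8 mM in 50 mM KH2PO4, pH 7.4. Run with or without test compound at […], 37 °C for 90 min. Compared with compound-free reaction by Student's t-test.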

For experiment [3], the system named is Rattus norvegicus. As to the kind of experiment: Decrease in total cholesterol level in WR-1339-induced hyperlipidemic rat plasma at 400 mg/kg, po. Details: scale not given: the % may be the effect or the level left. An outline of the steps: (§1)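 Male adult Charles Foster rats (200–225 g), six per group. Triton WR-1339 400 mg/kg b.w. ip; treatment suspended in water with 0.2% w/v gum acacia, given po at the same time; diet withdrawn. Vehicle controls were included. After 18 h, under thiopentone anaesthesia, retro-orbital blood was collected into EDTA. Plasma was diluted 1:3 in saline and assayed enzymatically on an autoanalyzer. Percent change vs triton-only group, Student's t-test.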

Experiment [4] concerns Rattus norvegicus. As to the kind of experiment: Decrease in triglyceride level in WR-1339-induced hyperlipidemic rat plasma at 400 mg/kg, po. Details: scale not given: the % may be the effect or the level left. An outline of the steps:
as §1

The subject of experiment [5] is Rattus norvegicus. Nature of the experiment: Decrease in phospholipid level in WR-1339-induced hyperlipidemic rat plasma at 400 mg/kg, po. Details: scale not given: the % may be the effect or the level left. An outline of the steps:
as §1

The test system of experiment [6] is Rattus norvegicus. Nature of the experiment: Decrease in total cholesterol level in WR-1339-induced hyperlipidemic rat plasma at 100 mg/kg, po. Details: scale not given: the % may be the effect or the level left. An outline of the steps:
as §1

For experiment [7], the system named is Rattus norvegicus. As to the kind of experiment: Decrease in triglyceride level in WR-1339-induced hyperlipidemic rat plasma at 100 mg/kg, po. Details: scale not given: the % may be the effect or the level left. An outline of the steps:
as §1

The test system of experiment [8] is Rattus norvegicus. As to the kind of experiment: Decrease in phospholipid level in WR-1339-induced hyperlipidemic rat plasma at 100 mg/kg, po. Details: scale not given: the % may be the effect or the level left. An outline of the steps:
as §1

Structures are written as SMILES.

`CC(=O)OC[C@H]1O[C@H](OCCO[C@@H]2C[C@H]3[C@@H]4CC=C5C[C@@H](O)CC[C@]5(C)[C@H]4CC[C@]3(C)[C@H]2C(C)=O)[C@@H](OC(C)=O)[C@@H](OC(C)=O)[C@@H]1OC(C)=O`: the Activity in experiment [1] is 13.22 nmol/min; in experiment [2], 35.05 nmol/h.

As for `C[C@H](O)[C@H]1[C@H](OCCO)C[C@H]2[C@@H]3CC=C4C[C@@H](O)CC[C@]4(C)[C@H]3CC[C@]12C`, the Activity was -23% in experiment [3]; 9.33 nmol/min in experiment [1]; 31.09 nmol/h in experiment [2]; -26% in experiment [4]; -25% in experiment [5].

In the case of `CC(=O)OCCO[C@@H]1C[C@H]2[C@@H]3CC=C4C[C@@H](OC(C)=O)CC[C@]4(C)[C@H]3CC[C@]2(C)[C@H]1C(C)=O`, the Activity in experiment [3] is -13%; in experiment [1], 21.5 nmol/min; in experiment [2], 41.5 nmol/h; in experiment [4], -16%; in experiment [5] it was -13%.

In the case of `Cc1ccc(C)c(OCCCC(C)(C)C(=O)O)c1` [GEMFIBROZIL], the Activity in experiment [6] is -37%; in experiment [7], -32%; in experiment [8] it was -36%.

For `CC(=O)[C@H]1[C@H](OCCO)C[C@H]2[C@@H]3CC=C4C[C@@H](O)CC[C@]4(C)[C@H]3CC[C@@]21C`, the Activity in experiment [3] is -13%; in experiment [1] it was 7.83 nmol/min; in experiment [2], 36.12 nmol/h; in experiment [4] it was -11%; in experiment [5] it was -8%.

`CC(=O)C1=CC[C@H]2[C@@H]3CC=C4C[C@@H](OC(=O)c5ccccc5Cl)CC[C@]4(C)[C@H]3CC[C@]12C`: the Activity in experiment [3] is -21%; in experiment [1], 14.33 nmol/min; in experiment [2] it was 35.01 nmol/h; in experiment [4], -14%; in experiment [5], -17%.

For the compound `C/C(=N\OCCCCCBr)C1=CC[C@H]2[C@@H]3CC=C4C[C@@H](O)CC[C@]4(C)[C@H]3CC[C@]12C`, the Activity in experiment [3] was -4%; in experiment [1], 15.33 nmol/min; in experiment [2] it was 38.52 nmol/h; in experiment [4], -5%; in experiment [5] it was -5%.

In the case of `CC(=O)OCCO[C@@H]1C[C@H]2[C@@H]3CC=C4C[C@@H](OC(C)=O)CC[C@]4(C)[C@H]3CC[C@]2(C)[C@H]1[C@H](C)OC(C)=O`, the Activity is -18% in experiment [3]; 12.63 nmol/min in experiment [1]; 33.9 nmol/h in experiment [2]; -13% in experiment [4]; -14% in experiment [5].

`CC(=O)O[C@@H]1[C@@H](OC(C)=O)[C@H](C)O[C@@H](OCCO[C@@H]2C[C@H]3[C@@H]4CC=C5C[C@@H](O)CC[C@]5(C)[C@H]4CC[C@]3(C)[C@H]2C(C)=O)[C@@H]1OC(C)=O`: the Activity in experiment [1] is 12.8 nmol/min; in experiment [2], 39.02 nmol/h.

In the case of `CC(=O)C1=CC[C@H]2[C@@H]3CC=C4C[C@@H](OC(=O)c5ccc(Cl)cc5)CC[C@]4(C)[C@H]3CC[C@]12C`, the Activity in experiment [3] was -27%; in experiment [1], 11.1 nmol/min; in experiment [2], 27.16 nmol/h; in experiment [4], -25%; in experiment [5] it was -27%.

The record behind these values is ChEMBL document CHEMBL1148693, “Expeditious and convenient synthesis of pregnanes and its glycosides as potential anti-dyslipidemic and anti-oxidant agents” (2007).
